Test results published in ChEMBL document CHEMBL4673277, “In silico and in vitro screening for potential anticancer candidates targeting GPR120” (Bioorg Med Chem Lett, 2021).
pIC50: −log10 of the molar value. The source made the active and inactive calls. No cut-off for these calls is given here.

How the values were obtained:
[1] = tested on: SW480; test: Anticancer activity against human SW480 cells expressing GPR120 assessed as inhibition of cell viability measured after 24 hrs by alamar blue assay; format: functional, cell-based; conditions: SW480, 24 h
In short: (§1)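 SW480 seeded 10,000, 5,000 or 2500 cells/well for 24, 48 or 72 h exposure; 9 serial dilutions 100 to 0.39 μM in 0.5% DMSO medium, not replenished during treatment. Read by 6% alamar blue, 3 h, ex 560/em 590 nm. 50% DMSO defined 0%, 0.5% DMSO 100%; IC50 by non-linear regression. 5 replicates, three experiments.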

[2] = tested on: SW480; test: Anticancer activity against human SW480 cells transfected with scrambled siRNA assessed as inhibition of cell viability 5 uM measured after 24 hrs by alamar blue assay; format: functional, cell-based
In short: (§2)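 SW480 seeded overnight, transfected with 50 nM human GPR120 27mer siRNA duplex or universal scrambled siRNA duplex (siTran 2.0). Harvested 24 h post-transfection, then exposed to 5 μM, 24 h. Viability read by alamar blue (6%, 3 h, ex 560/em 590 nm). Five replicates, mean ± SE; two-way ANOVA with Tukey test.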

[3] = tested on: SW480; test: Anticancer activity against human SW480 cells transfected with GPR120 siRNA assessed as inhibition of cell viability 5 uM measured after 24 hrs by alamar blue assay; format: functional, cell-based; in short: as §2
[4] = tested on: SW480; test: Anticancer activity against human SW480 cells expressing GPR120 assessed as inhibition of cell viability measured after 48 hrs by alamar blue assay; format: functional, cell-based; conditions: SW480, 48 h; in short: as §1
[5] = tested on: SW480; test: Anticancer activity against human SW480 cells expressing GPR120 assessed as inhibition of cell viability at 100 uM measured after 72 hrs by alamar blue assay relative to control; format: functional
In short: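 SW480 in RPMI1640 + 10% FBS, 37 °C, 5% CO2; seeded 2500 cells/well, exposed 72 h to 100, 10, 1 μM in 0.5% DMSO medium. Medium then replaced by 6% alamar blue, 3 h, fluorescence ex 560/em 590 nm. Six replicates, mean ± SE; viability set relative to vehicle (0.5% DMSO) control.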

[6] = tested on: SW480; test: Anticancer activity against human SW480 cells expressing GPR120 assessed as inhibition of cell viability measured after 72 hrs by alamar blue assay; format: functional, cell-based; in short: as §1

SMILES | pIC50 [1] | Activity [2] | Activity [3] | pIC50 [4] | inhibition at 100 µM [5] [%] | Activity [6]
Cc1ccc(-n2c(SCC(=O)c3ccc(Br)cc3)nc3c(c2=O)C2(CCCC2)Cc2ccccc2-3)cc1 | 4.59 |  |  |  |  | 
O=C(CSc1nc2c(c(=O)n1C1CCCC1)C1(CCCC1)Cc1ccccc1-2)c1ccc(Cl)cc1 | 4.62 |  |  |  |  | 
O=C(CSc1nc2c(c(=O)n1CCc1ccccc1)C1(CCCC1)Cc1ccccc1-2)c1ccc(Cl)cc1 | 4.16 |  |  |  |  | 
COc1ccc(-n2c(SCC(=O)c3ccc(Cl)cc3)nc3c(c2=O)C2(CCCC2)Cc2ccccc2-3)cc1 | 5.17 | Active | Active |  |  | 
O=C1c2cc(S(=O)(=O)Nc3cccc4ccccc34)ccc2-c2ccc(S(=O)(=O)Nc3cccc4ccccc34)cc21 | 4.58 |  |  | 4.30 | > 90 | Active
O=C(CSc1nc2c(c(=O)n1-c1ccccc1)C1(CCCC1)Cc1ccccc1-2)c1ccc(Cl)cc1 | 5.23 | Active | inactive |  |  | 
Cc1ccc(-n2c(SCC(=O)c3ccccc3)nc3c(c2=O)C2(CCCC2)Cc2ccccc2-3)cc1 | 4.63 |  |  | 4.30 | > 90 | Active
Cn1c(SCC(=O)c2ccc(Cl)cc2)nc2c(c1=O)C1(CCCC1)Cc1ccccc1-2 | 4.64 |  |  |  |  | 
